According to ChEMBL document CHEMBL1147829, “4-(Aminoalkylamino)-3-benzimidazole-quinolinones as potent CHK-1 inhibitors” (Bioorg Med Chem Lett, 2006):
The source made the active and inactive calls. No cut-off for these calls is given here.

System: MDA-MB-435
Test: Cytotoxicity against human MDA-MB-435 cells in presence of camptothecin
Type: functional, cell-based
Summary of the method: (§1)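 MDA-MB-435 cells seeded at 5×10³ per well and allowed 4 h at 37 °C under 5% CO₂. They were then exposed to the agent alone or combined with camptothecin, with DMSO as vehicle control, for 48 h. MTS was developed 4 h and read at 490 nm with medium-only background subtracted. Percent was calculated relative to DMSO-treated cells.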

Row | SMILES | Activity
1 | O=c1[nH]c2ccc(Cl)cc2c(N[C@@H]2CN3CCC2CC3)c1-c1nc2ccccc2[nH]1 | Active

Biological target: T1, Serine/threonine-protein kinase Chk1 (Homo sapiens, UniProt O14757)
T1 sequence (O14757 whole entry): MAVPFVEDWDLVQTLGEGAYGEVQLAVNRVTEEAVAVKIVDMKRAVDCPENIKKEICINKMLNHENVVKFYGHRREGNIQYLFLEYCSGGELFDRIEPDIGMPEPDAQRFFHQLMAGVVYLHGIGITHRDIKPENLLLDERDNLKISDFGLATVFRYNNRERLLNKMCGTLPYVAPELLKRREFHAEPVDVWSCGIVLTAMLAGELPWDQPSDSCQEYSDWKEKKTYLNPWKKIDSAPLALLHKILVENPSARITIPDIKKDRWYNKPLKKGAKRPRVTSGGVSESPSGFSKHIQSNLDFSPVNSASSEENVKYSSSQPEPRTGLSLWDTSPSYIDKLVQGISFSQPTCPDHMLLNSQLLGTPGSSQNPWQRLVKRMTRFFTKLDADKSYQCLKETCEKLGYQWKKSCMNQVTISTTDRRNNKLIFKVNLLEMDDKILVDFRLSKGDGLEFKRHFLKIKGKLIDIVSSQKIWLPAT
Test: Inhibition of CHK1

Row | SMILES | IC50 [nM]
2 | O=c1[nH]c2ccccc2c(N[C@H]2CN3CCC2CC3)c1-c1nc2ccccc2[nH]1 | 482
3 | O=c1[nH]c2ccc(Cl)c(Cl)c2c(N[C@@H]2CN3CCC2CC3)c1-c1nc2ccccc2[nH]1 | 21.7
4 | CCN(CC)c1c(-c2nc3ccccc3[nH]2)c(=O)[nH]c2ccccc12 | > 30000
5 | O=c1[nH]c2ccccc2c(O)c1-c1nc2ccccc2[nH]1 | 2950
6 | Nc1c(-c2nc3ccccc3[nH]2)c(=O)[nH]c2ccccc12 | 731
7 | Cc1ccc2nc(O)c(-c3nc4ccccc4[nH]3)c(N[C@@H]3CN4CCC3CC4)c2c1 | 0.35
8 | Oc1nc2ccc(Cl)cc2c(N[C@H]2CCNC2)c1-c1nc2ccccc2[nH]1 | 0.5
9 | O=c1[nH]c2ccc(Cl)cc2c(NC2CCNCC2)c1-c1nc2ccccc2[nH]1 | 3.3
10 | O=c1[nH]c2ccccc2c(N[C@@H]2CN3CCC2CC3)c1-c1nc2ccccc2[nH]1 | 7.6
11 | Cc1ccc2nc(O)c(-c3nc4ccccc4[nH]3)c(NC3CCNCC3)c2c1 | 3.3
12 | Cc1cccc2c(N[C@@H]3CN4CCC3CC4)c(-c3nc4ccccc4[nH]3)c(O)nc12 | 138
13 | Cc1ccc2[nH]c(=O)c(-c3nc4ccccc4[nH]3)c(NC3CCCNC3)c2c1 (stereo unspecified) | 1.4
14 | O=c1[nH]c2ccc(Cl)cc2c(N[C@@H]2CCNC2)c1-c1nc2ccccc2[nH]1 | 7.2
15 | Oc1nc2ccc(Cl)cc2c(NC2CCCNC2)c1-c1nc2ccccc2[nH]1 (stereo unspecified) | 1.04

System: MDA-MB-435
Test: Cytotoxicity against human MDA-MB-435 cells
Type: functional, cell-based
Summary of the method: as §1

Row | SMILES | EC50 [nM]
16 | O=c1[nH]c2ccc(Cl)cc2c(N[C@@H]2CN3CCC2CC3)c1-c1nc2ccccc2[nH]1 | 80
